According to ChEMBL document CHEMBL1123005, “1-Azacycloalkyl-1,4-benzodiazepin-2-ones with antianxiety-antidepressant actions” (J Med Chem, 1985):
pIC50: −log10 of the molar value. Calls of active or inactive are those of the source. No cut-off for these calls is given here.

Experiments:
[1] = target: GABA-A receptor; anion channel (Rattus norvegicus) (UniProt O09028+P15431+P18506+P18508+P19969+P20236+P23574+P23576+P28471+P28473+P30191+P62813+P63079+P63138+Q91ZM7+Q9ES14); assay: Binding constant was determined by displacing potential to [3H]-diazepam binding in cerebral cortex homogenates of rat; assay type: tissue-based
Method in brief: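 Wistar rat cerebral cortex homogenate incubated with compound and 2 nM [3H]diazepam at 0 °C for 60 min. Bound label trapped on glass filters and counted by scintillation. Ki = IC50/(1 + L/Kd).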

Mus musculus [2] = assay: Effective dose against pentylenetetrazole intoxicity in mice administered through subcutaneous route; assay type: functional; settings: sc
Mus musculus [3] = assay: Effective dose against pentylenetetrazole intoxicity in mice administered orally; assay type: functional
Mus musculus [4] = assay: Effective dose against tetrabenazine induced ptosis in mice administered orally; assay type: functional
Method in brief: (§1)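 Male DS mice, 20-27 g, groups of five. Compound given po or sc in saline or gum arabic at 0.1 mL/10 g. Tetrabenazine 50 mg/kg sc given 1, 4 or 24 h later. Ptosis scored 1-4 at 1 h after TBZ, with ridit transformation. Dose for 50% prevention by regression.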

Mus musculus [5] = assay: Effective dose against tetrabenazine induced ptosis in mice administered subcutaneously at 50 mg/kg; assay type: functional; settings: sc, route subcutaneous; method in brief: as §1
Rattus norvegicus [6] = organism: Rattus norvegicus; assay: Inhibitory activity against uptake of [3H]norepinephrine into rat brain synaptosomes.; assay type: functional
Method in brief: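 P2 synaptosomes from male Wistar rat cerebral cortex incubated with [3H]norepinephrine at 37 °C for 20 min, with compound at 5-6 concentrations. Stopped by Krebs-Henseleit dilution and glass-fibre filtration, then scintillation counting. IC50 taken as the concentration giving 50% uptake inhibition.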

Mus musculus [7] = assay: Effective dose against pentylenetetrazole intoxicity in mice administered subcutaneously; NE = not effective at dose 10 mg/kg; assay type: functional, organism-based; set-up: dose 10 mg/kg
Mus musculus [8] = assay: Effective dose against tetrabenazine induced ptosis in mice administered through subcutaneous route; assay type: functional; settings: sc; method in brief: as §1
[9] = Acute toxicity was measured in mice after peroral administration (1306-1666); assay type: organism-based; settings: mouse, in vivo, po
Method in brief: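 Male DS mice, 20-26 g, given compound orally; mortality checked the day after treatment in groups of 10. LD50 by probit method, or by up-and-down method of Brownlee et al. (n = 5) where estimated.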

Rattus norvegicus [10] = assay: Effective dose was evaluated by their anticonflict effect in rats when administered through oral route; assay type: functional
Method in brief: (§2)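 Wistar rats in groups of 5-8, Geller-Seifter conflict procedure. Rats trained to lever-press for food on a variable-interval 60-s schedule. Oral dosing. A dose counted positive when shocks exceeded 12 or shock ratio exceeded 4 over four consecutive tone periods. ED50 with 95% limits by probit.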

Mus musculus [11] = assay: Effective dose against tetrabenazine induced ptosis in mice administered subcutaneously; assay type: functional; settings: sc; method in brief: as §1
Mus musculus [12] = assay: Effective dose against tetrabenazine induced ptosis in mice administered orally.; assay type: functional; settings: po; method in brief: as §1
Rattus norvegicus [13] = assay: Percent inhibition was evaluated by their anticonflict effect in rats when administered through oral route at 8 mg/kg; assay type: functional; method in brief: as §2
Mus musculus [14] = assay: Effective dose against pentylenetetrazole intoxicity in mice administered subcutaneously at 20 mg/kg; assay type: functional; settings: sc, route subcutaneous
Rattus norvegicus [15] = assay: Percent anticonflict effect in rats when administered through oral route at 16 mg/kg; assay type: functional; method in brief: as §2
[16] = Mus musculus, po, read-out: ED50

Row | Compound | K2 [1] | ED50 (Mus musculus [3]; [16]) | ED50 (Mus musculus [4]; [16]) | pIC50 (Rattus norvegicus [6]) | ED50 (Mus musculus [3]) | ED50 (Mus musculus [4]) | ED50 (Rattus norvegicus [10]) | ED50 (Mus musculus [11]) | further results
1 | CN1CCC(N2C(=O)CN=C(c3ccccc3Cl)c3cc(Cl)ccc32)CC1 | 0.021 µM | 3.24 mg/kg | 26.1 mg/kg | 4.40 |  |  |  |  | ED50 (Mus musculus [2]): 1.69 mg/kg; inhibition in vivo at 50 mg/kg (Mus musculus [5]): 23%
2 | CCOC(=O)N1CCC(N2C(=O)CN=C(c3ccccc3)c3ccccc32)CC1 | 2.3 µM |  |  |  |  |  |  |  | ED50 (Mus musculus [7]): inactive; ED50 (Mus musculus [8]): 0.65 mg/kg
3 | O=C1CN=C(c2ccccc2F)c2cc(Cl)ccc2N1C1CCNCC1 | 0.036 µM | 14.2 mg/kg | 0.76 mg/kg | 6.93 | 11.39 mg/kg | 0.67 mg/kg | 6.51 mg/kg | 0.08 mg/kg | LD50 [9]: 1480 mg/kg
4 | O=C1CN=C(c2ccccc2F)c2cc(Cl)ccc2N1C1CCNC1 (centres undefined) | 0.73 µM | 20.1 mg/kg |  |  |  |  |  | 28.9 mg/kg | ED50 (Mus musculus [12]): 0.4 mg/kg; inhibition in vivo at 8 mg/kg (Rattus norvegicus [13]): 60%
5 | CN1CCC(N2C(=O)CN=C(c3ccccc3)c3cc(Cl)ccc32)CC1 |  | 29.9 mg/kg | 0.58 mg/kg |  |  | 0.74 mg/kg | 8.4 mg/kg | 0.85 mg/kg | inhibition in vivo at 20 mg/kg (Mus musculus [14]): 50%
6 | CN1CCC(N2C(=O)CN=C(c3ccccc3)c3cc(F)ccc32)CC1 | 2.42 µM | 30 mg/kg | 1.41 mg/kg |  | 25.79 mg/kg |  |  |  | inhibition in vivo at 16 mg/kg (Rattus norvegicus [15]): 20%
